Here are results for 6 molecules from ChEMBL document CHEMBL4000151, “Potent Small Agonists of Protease Activated Receptor 2” (ACS Med Chem Lett, 2016).

Activity calls are given as the source filed them. No cut-off for these calls is given here. Non-standard residues stand in square brackets, D forms with d. Residues, ends and D or L forms follow the SMILES beside them. ξ: configuration not given here. *: point of attachment. Isoxazole(5-carbonyl) = O=C(c1ccno1)*; ξCha = NC(CC1CCCCC1)C(=O)O; ξChg = NC(C(=O)O)C1CCCCC1; Orn = NCCC[C@H](N)C(=O)O; 2Furoyl = O=C(c1ccco1)*

One series deals with Plasma. Description: Metabolic stability in rat plasma at 1 uM at pH 7.4 after 4 hrs by UPLC-MS analysis. To be noted: pH 7.4, 4 h. Format: ADME, cell-free. Summed up: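 Compound from DMSO stock added to a 1:1 mixture of PBS and rat plasma at 37 °C, 1 μM initial. Aliquots taken at 0 to 240 min and quenched in MeCN, then centrifuged. Supernatant analysed by UPLC-MS as % of t = 0 peak area; n = 3.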

Another series has as its system CHO. Nature of the series: Induction of intracellular calcium release in PAR2 deficient CHO cells at 100 uM measured for 300 secs by Fluo-3 AM dye-based fluorescence assay. The conditions noted are these: Cricetulus griseus. The series is classed as functional, cell-based. The procedure, abridged:
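CHO cells stably expressing human PAR2 (wild-type or point mutant), or untransfected CHO cells, plated ~5 × 10^4/well overnight at 37 °C. Loaded 1 h at 37 °C with 4 μM Fluo-3 AM in HBSS with 1% FBS, then washed into HBSS with 2.5 mM probenecid and 20 mM HEPES, pH 7.4. Compound added over a concentration range. Ca2+ read 300 s (ex 495/em 520 nm); duplicates; normalized to calcimycin; EC50 from nonlinear regression.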
On the technique in general: Calcium flux is commonly read through the fluorescence of an indicator in the cells.

Series [1] deals with T1, Proteinase-activated receptor 2 (Homo sapiens, UniProt P55085).
T1 sequence (P55085 whole entry): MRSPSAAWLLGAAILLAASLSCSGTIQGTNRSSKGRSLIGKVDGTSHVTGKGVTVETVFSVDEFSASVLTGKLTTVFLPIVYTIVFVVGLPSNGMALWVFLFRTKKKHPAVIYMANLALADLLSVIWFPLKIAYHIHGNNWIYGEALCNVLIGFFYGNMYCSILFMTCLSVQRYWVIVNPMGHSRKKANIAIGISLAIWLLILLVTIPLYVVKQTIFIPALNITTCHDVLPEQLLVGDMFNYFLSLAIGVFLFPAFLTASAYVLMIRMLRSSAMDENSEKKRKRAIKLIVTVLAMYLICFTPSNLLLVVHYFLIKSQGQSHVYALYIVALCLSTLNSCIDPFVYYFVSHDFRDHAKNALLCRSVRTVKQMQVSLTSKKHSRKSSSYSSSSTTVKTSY
Nature of the series: Agonist activity at human PAR2 expressed in CHO cells assessed as induction of intracellular calcium release measured for 300 secs by Fluo-3 AM dye-based fluorescence assay. Format: functional, cell-based. The procedure, abridged:
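CHO cells stably expressing human PAR2 (wild-type or point mutant), or untransfected CHO cells, plated ~5 × 10^4/well overnight at 37 °C. Loaded 1 h at 37 °C with 4 μM Fluo-3 AM in HBSS with 1% FBS, then washed into HBSS with 2.5 mM probenecid and 20 mM HEPES, pH 7.4. Compound added over a concentration range.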

Series [2] has as its target Proteinase-activated receptor 2 (Homo sapiens) (UniProt P55085). Nature of the series: Agonist activity at PAR2 in human PC3 cells assessed as induction of intracellular calcium release at 25 uM of first compound treatment followed by 100 uM of second compound treatment by Fluo-3 AM dye based fluorescence assay. Format: functional, cell-based.
Series [3] has the same target. Nature of the series: Agonist activity at PAR2 in human MDA-MB-231 cells assessed as induction of chemotaxis at 100 nM incubated for 24 hrs by transwell migration assay. The series is classed as cell-based. Summed up: (§1)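 MDA-MB-231 cells lifted non-enzymatically into serum-free L-15 with 0.1% BSA and seeded at 2.5 × 10^5/insert on collagen-coated 5 μm transwell membranes, 3 h at 37 °C. Agonist at 100 nM placed in the bottom chamber for 24 h; SAM11 anti-PAR2 antibody (1 μg/mL) preincubated 30 min where used. Migrated cells stained with crystal violet and counted; chemotactic index = agonist/random migration.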

For series [4] the target is unchanged. Nature of the series: Agonist activity at PAR2 in human MDA-MB-231 cells assessed as induction of chemotaxis at 100 nM incubated for 24 hrs cells preincubated with PAR2 antibody SAM11 prior to test compound addition by transwell migration assay. The series is classed as cell-based. Summed up:
as §1

As to `NC(=O)[C@@H](NC(=O)[C@H](CC1CCCCC1)NC(=O)c1ccno1)C1CCCCC1`, the Stability entry in the series with Plasma was “Stable”. The result in the series on CHO was inactive. Turning to `CC[C@H](C)[C@H](NC(=O)[C@H](CC(C)C)NC(=O)c1ccco1)C(=O)NCC(=O)N[C@@H](CCCN=C(N)N)C(=O)N[C@@H](CC(C)C)C(=O)N[C@@H](CCCN)C(N)=O` (2Furoyl-LIGRL[Orn]-NH2), the 50% effective concentration (EC50) (commonly the midpoint of the concentration-response curve) in series [1] was 0.3 µM. `CC[C@H](C)[C@H](NC(=O)[C@H](CC(C)C)NC(=O)c1ccco1)C(=O)NCC(=O)N[C@@H](CCCNC(=N)N)C(=O)N[C@@H](CC(C)C)C(=O)N[C@@H](CCCN)C(N)=O` (2Furoyl-LIGRL[Orn]-NH2): the result (in series [2]; in series [4]; in the series with CHO) was inactive. Moreover, the outcome in series [3] was Active. On to `CC[C@H](C)[C@H](NC(=O)C(CC1CCCCC1)NC(=O)c1ccno1)C(=O)NCC(=O)N[C@@H](CCCNC(=N)N)C(=O)N[C@@H](CC(C)C)C(N)=O` (stereo not given in full) ({Isoxazole(5-carbonyl)}-[ξCha]IGRL-NH2), for which, in series [1], the half-maximal effective concentration (EC50) amounted to 0.2 µM. The same measure, in the same setting: the value for `CC(C)C[C@H](NC(=O)[C@H](CCCNC(=N)N)NC(=O)CNC(=O)C(NC(=O)C(CC1CCCCC1)NC(=O)c1ccno1)C1CCCCC1)C(N)=O` (stereo not given in full) ({Isoxazole(5-carbonyl)}-[ξCha][ξChg]GRL-NH2) was 0.08 µM. With H-SLIGKV-NH2, the half-maximal effective concentration (EC50) in series [1] was found to be 3 µM.
